From article PMC12271353 (Scientific Reports, 2025)
Read-outs that look alike come from different tables or passages of the source.

Assays:
[1] = system: pBR322 plasmid DNA; assay: DNA nicking assay; assay type: biochemical; settings: with Fenton's reagent; 10 µg/mL
Procedure, shortened: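 pBR322 supercoiled plasmid (2 µL of a 50 µg/100 µL stock) mixed with 10 µL Fenton's reagent (80 mM FeCl₃, 30 mM H₂O₂, 50 mM ascorbic acid) and test compound (2–10 µg/mL) in water to 20 µL. Incubated for 30 min at 37 °C, then run on 1% agarose gel. Form I, II and III percentages were derived by densitometry. Water replaced Fenton's reagent as the negative control, and rutin served as the positive control.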

[2] = system: S. Typhimurium TA100; settings: highest dose 250 μg/100 μL, cited from earlier work
[3] = system: MRSA; assay: Kirby-Bauer disc diffusion; assay type: cell-based, methicillin-resistant Staphylococcus aureus; settings: Staphylococcus aureus
Procedure, shortened: (§1)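 Kirby-Bauer method. Mueller Hinton agar plates were seeded with the test bacteria. Discs carrying 30 µg of test compound were placed on the surface and left to diffuse for 30 min at 4 °C. Plates were incubated at 37 °C, and inhibition zones were measured in mm.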

[4] = system: S. Typhimurium TA98; settings: highest dose 250 μg/100 μL, ref Sharma et al.[46]; cited from earlier work
[5] = system: VRE; assay: Kirby-Bauer disc diffusion; assay type: cell-based, Vancomycin-resistant Enterococcus; settings: HFM-2P, teicoplanin 30 µg/disc
Procedure, shortened: as §1

For `C[C@@H]1O[C@@H](OC[C@H]2O[C@@H](Oc3c(-c4ccc(O)c(O)c4)oc4cc(O)cc(O)c4c3=O)[C@H](O)[C@@H](O)[C@@H]2O)[C@H](O)[C@H](O)[C@H]1O` [Rutin, rutin], the “Form I (supercoiled) DNA” value [1] was 54.72% and the “Form II DNA” value [1] was 45.27%.
For `CC1OC(n2ccc(NC(=O)c3ccc(N)cc3)nc2=O)CCC1OC1OC(C)C(N(C)C)C(O)C1O` (stereo not shown) [plicacetin], the Antimutagenic activity ([2]; ref Devi et al.[33]) is given as 41.10–88.53%.
With `CN[C@H](CC(C)C)C(=O)N[C@H]1C(=O)N[C@@H](CC(N)=O)C(=O)N[C@H]2C(=O)N[C@H]3C(=O)N[C@H](C(=O)N[C@H](C(=O)O)c4cc(O)cc(O)c4-c4cc3ccc4O)[C@H](O)c3ccc(c(Cl)c3)Oc3cc2cc(c3O[C@@H]2O[C@H](CO)[C@@H](O)[C@H](O)[C@H]2O[C@H]2C[C@](C)(N)[C@H](O)[C@H](C)O2)Oc2ccc(cc2Cl)[C@H]1O` [vancomycin] the zone of inhibition at 30 µg/disc [3] was 18 mm.
In the case of salvianolic acid B, the Antimutagenic activity [4] is given as 47.87–88.11% and the Antimutagenic activity ([2]; ref Sharma et al.[46]) is given as 41.10–88.53%.
In the case of teicoplanin, the Zone of inhibition [5] is reported as 15 mm.
